The source made the active and inactive calls. No cut-off for these calls is given here.
Key:
[1] = Cytotoxicity against human MT4 cells by MTT method; format: cell-based
In short: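 Mock-infected MT-4 cells, run in parallel with the antiviral test; CC50 = concentration reducing viability by 50%, read by MTT. Triplicate samples.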

[2] = system: Human immunodeficiency virus 1; experiment: Antiviral activity against HIV1 in MT4 cells assessed as reduction of virus induced cytopathogenicity by MTT method; format: functional, organism-based; settings: Human immunodeficiency virus 1, MT4
In short: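 MT-4 cells infected with wild-type HIV-1; EC50 = concentration giving 50% protection of cells from virus-induced cytopathogenicity, viability read by MTT. Triplicate samples.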

[3] = Selectivity index, ratio of CC50 for human MT4 cells to EC50 for HIV1 cells; format: toxicity, cell-based; settings: read-out: Ratio CC50/EC50
In short: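 Ratio of CC50 (mock-infected MT-4 viability, MTT) to EC50 (50% protection of MT-4 cells from HIV-1 cytopathogenicity, MTT), both taken from the same parallel cell-based run.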

[4] = system: Human immunodeficiency virus 1; experiment: Antiviral activity against HIV1 with reverse transcriptase Y181C mutation; format: functional, organism-based
In short: (§1)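 MT-4 cells infected with the mutant HIV-1 strain; protection from virus-induced cytopathogenicity read by MTT. EC50 is the concentration (µM) giving 50% protection. Cytotoxicity was assayed in parallel on mock-infected MT-4 cells by MTT. Triplicate samples.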

[5] = system: Human immunodeficiency virus 1; experiment: Antiviral activity against HIV1 with reverse transcriptase K103R mutation; format: functional, organism-based; in short: as §1
[6] = target: Human immunodeficiency virus type 1 reverse transcriptase (Human immunodeficiency virus 1, UniProt Q72547); experiment: Inhibition of HIV1 virion-associated reverse transcriptase

Row | SMILES | CC50 [1] [µM] | EC50 [2] [µM] | selectivity ratio [3] | EC50 [4] [µM] | EC50 [5] [µM] | IC50 [6] [µM] | Activity [5]
1 | O=C1c2ccccc2C(=O)N1CCO/C(=N\c1ccc([N+](=O)[O-])cc1)SS/C(=N/c1ccc([N+](=O)[O-])cc1)OCCN1C(=O)c2ccccc2C1=O | > 100 | 0.07 | > 1430 | 57 | 62 | – | –
2 | Cc1cc(C)cc(/N=C(\OCCN2C(=O)c3ccccc3C2=O)SS/C(=N/c2cc(C)cc(C)c2)OCCN2C(=O)c3ccccc3C2=O)c1 | > 100 | 3 | > 33 | – | – | – | –
3 | O=C1c2ccccc2C(=O)N1CCO/C(=N\c1cccc2ccccc12)SS/C(=N/c1cccc2ccccc12)OCCN1C(=O)c2ccccc2C1=O | > 100 | 8 | > 13 | – | – | – | –
4 | Cc1cc(Br)cc(C)c1/N=C(\OCCN1C(=O)c2ccccc2C1=O)SS/C(=N/c1c(C)cc(Br)cc1C)OCCN1C(=O)c2ccccc2C1=O | > 100 | > 100 | – | – | – | – | –
5 | Cc1ccc(/N=C(\OCCN2C(=O)c3ccccc3C2=O)SS/C(=N/c2ccc(C)c(Cl)c2)OCCN2C(=O)c3ccccc3C2=O)cc1Cl | > 100 | 0.2 | > 500 | – | – | – | –
6 | O=C1c2ccccc2C(=O)N1CCO/C(=N\c1ccc(Cl)cc1)SS/C(=N/c1ccc(Cl)cc1)OCCN1C(=O)c2ccccc2C1=O | 88 | 0.02 | 5500 | – | – | – | –
7 | O=C1c2ccccc2C(=O)N1CCO/C(=N\c1cc(Cl)cc(Cl)c1)SS/C(=N/c1cc(Cl)cc(Cl)c1)OCCN1C(=O)c2ccccc2C1=O | 42 | > 42 | < 1 | – | – | – | –
8 | O=C1c2ccccc2C(=O)N1CCO/C(=N\c1ccc(Cl)c([N+](=O)[O-])c1)SS/C(=N/c1ccc(Cl)c([N+](=O)[O-])c1)OCCN1C(=O)c2ccccc2C1=O | 18 | 0.07 | 257 | – | – | – | –
9 | O=C1c2ccccc2C(=O)N1CCCO/C(=N\c1ccc(Br)cc1)SS/C(=N/c1ccc(Br)cc1)OCCCN1C(=O)c2ccccc2C1=O | > 100 | > 100 | – | – | – | – | –
10 | Cc1ccc2c(c1)C(=O)N(CCO/C(=N\c1ccc(Br)cc1)SS/C(=N/c1ccc(Br)cc1)OCCN1C(=O)c3ccc(C)cc3C1=O)C2=O | > 100 | 1.3 | > 77 | – | – | – | –
11 | O=C1c2ccccc2C(=O)N1CCO/C(=N\C1CC1)SS/C(=N/C1CC1)OCCN1C(=O)c2ccccc2C1=O | > 100 | > 100 | – | – | – | – | –
12 | O=C1c2ccccc2C(=O)N1CCO/C(=N\c1ccccc1F)SS/C(=N/c1ccccc1F)OCCN1C(=O)c2ccccc2C1=O | 43 | 1.2 | 36 | – | – | – | –
13 | O=C1c2ccccc2C(=O)N1CCO/C(=N\Cc1ccccc1)SS/C(=N/Cc1ccccc1)OCCN1C(=O)c2ccccc2C1=O | > 100 | 7 | > 14 | – | – | – | –
14 | S=C(NCCc1ccccn1)Nc1ccc(Br)cn1 [TROVIRDINE] | – | – | 3000 | – | – | 1.06 | –
15 | Cc1ccc(/N=C(\OCCN2C(=O)c3ccccc3C2=O)SS/C(=N/c2ccc(C)cc2)OCCN2C(=O)c3ccccc3C2=O)cc1 | 21 | 0.04 | 525 | – | – | – | –
16 | O=C1c2ccccc2C(=O)N1CCO/C(=N\c1ccc(C(F)(F)F)cc1)SS/C(=N/c1ccc(C(F)(F)F)cc1)OCCN1C(=O)c2ccccc2C1=O | > 100 | 0.1 | > 1000 | – | – | – | –
17 | O=C1c2ccccc2C(=O)N1CCO/C(=N\c1cccc(Cl)c1)SS/C(=N/c1cccc(Cl)c1)OCCN1C(=O)c2ccccc2C1=O | 36 | 0.4 | 90 | – | – | – | –
18 | O=C1c2ccccc2C(=O)N1CCO/C(=N\c1cccc(C(F)(F)F)c1)SS/C(=N/c1cccc(C(F)(F)F)c1)OCCN1C(=O)c2ccccc2C1=O | 22 | 2.3 | 9.6 | – | – | – | –
19 | O=C1c2ccccc2C(=O)N1CCO/C(=N\c1c(F)cc(F)cc1F)SS/C(=N/c1c(F)cc(F)cc1F)OCCN1C(=O)c2ccccc2C1=O | 39 | 1.2 | 33 | – | – | – | –
20 | O=C1c2ccccc2C(=O)N1CCO/C(=N\c1cccc(Cl)c1Cl)SS/C(=N/c1cccc(Cl)c1Cl)OCCN1C(=O)c2ccccc2C1=O | 37 | 18 | 2.1 | – | – | – | –
21 | Cc1cc(Br)ccc1/N=C(\OCCN1C(=O)c2ccccc2C1=O)SS/C(=N/c1ccc(Br)cc1C)OCCN1C(=O)c2ccccc2C1=O | 80 | 1.8 | 44 | 35 | – | – | inactive
22 | O=C1c2ccccc2C(=O)N1CCO/C(=N\c1ccc(F)cc1)SS/C(=N/c1ccc(F)cc1)OCCN1C(=O)c2ccccc2C1=O | 29 | 0.02 | 1450 | – | – | – | –

Row | SMILES | CC50 [1] [µM] | EC50 [2] [µM] | selectivity ratio [3] | EC50 [4] [µM] | EC50 [5] [µM] | IC50 [6] [µM] | Activity [5]
23 | O=C1c2ccccc2C(=O)N1CCO/C(=N\c1ccc(Cl)c(C(F)(F)F)c1)SS/C(=N/c1ccc(Cl)c(C(F)(F)F)c1)OCCN1C(=O)c2ccccc2C1=O | > 100 | 28 | > 3.6 | – | – | – | –
24 | O=C1c2ccccc2C(=O)N1CCO/C(=N\c1cccc([N+](=O)[O-])c1)SS/C(=N/c1cccc([N+](=O)[O-])c1)OCCN1C(=O)c2ccccc2C1=O | > 100 | 0.7 | > 143 | – | – | – | –
25 | O=C1c2ccccc2C(=O)N1CCO/C(=N\c1ccccc1Cl)SS/C(=N/c1ccccc1Cl)OCCN1C(=O)c2ccccc2C1=O | 9 | > 9 | < 1 | – | – | – | –
26 | O=C1c2ccccc2C(=O)N1CCO/C(=N\c1ccc(Br)cc1)SS/C(=N/c1ccc(Br)cc1)OCCN1C(=O)c2ccccc2C1=O | 42 | 0.01 | 4200 | – | – | 0.74 | –
27 | COc1ccc(/N=C(\OCCN2C(=O)c3ccccc3C2=O)SS/C(=N/c2ccc(OC)cc2)OCCN2C(=O)c3ccccc3C2=O)cc1 | 90 | 0.06 | 1500 | – | – | – | –
28 | O=C1c2ccccc2C(=O)N1CCO/C(=N\c1ccc(Cl)cc1Cl)SS/C(=N/c1ccc(Cl)cc1Cl)OCCN1C(=O)c2ccccc2C1=O | > 100 | 4 | > 25 | – | – | – | –
29 | O=C1c2ccccc2C(=O)N1CCO/C(=N\c1cc(F)cc(F)c1)SS/C(=N/c1cc(F)cc(F)c1)OCCN1C(=O)c2ccccc2C1=O | 37 | > 37 | < 1 | – | – | – | –
30 | c1ccc(CCO/C(=N\c2ccccc2)SS/C(=N/c2ccccc2)OCCc2ccccc2)cc1 | 70 | 11 | 6.4 | – | – | – | –
31 | O=C1Nc2ccc(Cl)cc2C(C#CC2CC2)(C(F)(F)F)O1 (single isomer, unassigned) [EFAVIRENZ] | – | – | – | 0.01 | 0.04 | – | –
32 | O=C1c2ccccc2C(=O)N1CCO/C(=N\c1ccc(Cl)c(Cl)c1)SS/C(=N/c1ccc(Cl)c(Cl)c1)OCCN1C(=O)c2ccccc2C1=O | > 100 | 7 | > 14 | – | – | – | –
33 | O=C1c2ccccc2C(=O)N1CCO/C(=N\c1cccc(Br)c1)SS/C(=N/c1cccc(Br)c1)OCCN1C(=O)c2ccccc2C1=O | 89 | 6 | 15 | – | – | – | –
34 | O=C1c2ccccc2C(=O)N1CCO/C(=N\c1ccc(F)cc1F)SS/C(=N/c1ccc(F)cc1F)OCCN1C(=O)c2ccccc2C1=O | 27 | 0.05 | 541 | – | – | – | –
35 | O=C1c2ccccc2C(=O)N1CCO/C(=N\c1cccc(F)c1)SS/C(=N/c1cccc(F)c1)OCCN1C(=O)c2ccccc2C1=O | 38 | 5 | 7.6 | – | – | – | –
36 | O=C1c2ccccc2C(=O)N1CCO/C(=N\c1cc(Cl)ccc1Cl)SS/C(=N/c1cc(Cl)ccc1Cl)OCCN1C(=O)c2ccccc2C1=O | > 100 | > 100 | – | – | – | – | –
37 | COc1cccc(/N=C(\OCCN2C(=O)c3ccccc3C2=O)SS/C(=N/c2cccc(OC)c2)OCCN2C(=O)c3ccccc3C2=O)c1 | 80 | 1.3 | 61 | – | – | – | –
38 | O=C1c2ccccc2C(=O)N1CCO/C(=N\c1ccccc1)SS/C(=N/c1ccccc1)OCCN1C(=O)c2ccccc2C1=O | 80 | 0.35 | 229 | – | – | – | –
39 | O=C1c2ccccc2C(=O)N1CCO/C(=N\c1ccc(I)cc1)SS/C(=N/c1ccc(I)cc1)OCCN1C(=O)c2ccccc2C1=O | 48 | 0.03 | 1600 | – | – | – | –
40 | O=C1c2ccccc2C(=O)N1CCO/C(=N\c1cc(F)ccc1F)SS/C(=N/c1cc(F)ccc1F)OCCN1C(=O)c2ccccc2C1=O | 52 | 1.3 | 40 | – | – | – | –
41 | N#Cc1ccc(/N=C(\OCCN2C(=O)c3ccccc3C2=O)SS/C(=N/c2ccc(C#N)cc2)OCCN2C(=O)c3ccccc3C2=O)cc1 | > 100 | 0.1 | > 1000 | – | – | – | –
42 | CC(=O)c1ccc(/N=C(\OCCN2C(=O)c3ccccc3C2=O)SS/C(=N/c2ccc(C(C)=O)cc2)OCCN2C(=O)c3ccccc3C2=O)cc1 | > 100 | 24 | > 4.2 | – | – | – | –
43 | Cc1ccccc1/N=C(\OCCN1C(=O)c2ccccc2C1=O)SS/C(=N/c1ccccc1C)OCCN1C(=O)c2ccccc2C1=O | 11 | > 11 | < 1 | – | – | – | –

From ChEMBL document CHEMBL1150425, “Parallel one-pot synthesis and structure-activity relationship study of symmetric formimidoester disulfides as a novel class of potent non-nucleoside HIV-1 reverse transcriptase inhibitors” (Bioorg Med Chem, 2008)
